In ChEMBL document CHEMBL1126640, “Inhibition studies of some serine and thiol proteinases by new leupeptin analogues” (J Med Chem, 1993):
Where a SMILES comes first, the peptide text is derived from it.

Key:
Cathepsin B [1] = molecular target: T1, Cathepsin B (Bos taurus, UniProt P07688); assay: Inhibition of cathepsin B with Cbz-L-lysine-p-nitrophenyl ester; Not significantly active
Summary of the method: (§1)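 Bovine spleen cathepsin B stock (0.163 mg/mL) in 0.10 M sodium phosphate pH 6.0 with 0.10 mg/mL DTT. Diluted in 0.10 M phosphate pH 6.0, preincubated ± inhibitor 2.5 min at 30 °C. Started with Nα-Cbz-L-lysine p-nitrophenyl ester (0.0024 M stock); A405 change over 1 min. IC50 from % inhibition vs log[inhibitor], ≥4 concentrations in ≥3 repeats. NA means ≤25% activity loss at 100 µM or more.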

Plasma kallikrein [2] = molecular target: T2, Plasma kallikrein (Homo sapiens, UniProt P03952); assay: Inhibition of kallikrein with benzoyl-L-arginine ethyl ester as substrate
T2 sequence (P03952 20-390 limits assumed): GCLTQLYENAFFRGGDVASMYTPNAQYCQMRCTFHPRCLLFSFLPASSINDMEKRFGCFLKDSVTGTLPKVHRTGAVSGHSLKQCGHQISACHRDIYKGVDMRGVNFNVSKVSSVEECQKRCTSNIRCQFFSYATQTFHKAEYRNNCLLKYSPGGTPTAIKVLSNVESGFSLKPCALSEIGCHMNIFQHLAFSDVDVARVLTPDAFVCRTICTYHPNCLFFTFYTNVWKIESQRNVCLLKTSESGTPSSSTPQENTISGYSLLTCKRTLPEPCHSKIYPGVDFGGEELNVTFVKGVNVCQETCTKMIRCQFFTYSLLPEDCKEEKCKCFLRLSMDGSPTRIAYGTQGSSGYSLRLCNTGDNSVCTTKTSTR
T2 sequence (P03952 391-638 limits assumed): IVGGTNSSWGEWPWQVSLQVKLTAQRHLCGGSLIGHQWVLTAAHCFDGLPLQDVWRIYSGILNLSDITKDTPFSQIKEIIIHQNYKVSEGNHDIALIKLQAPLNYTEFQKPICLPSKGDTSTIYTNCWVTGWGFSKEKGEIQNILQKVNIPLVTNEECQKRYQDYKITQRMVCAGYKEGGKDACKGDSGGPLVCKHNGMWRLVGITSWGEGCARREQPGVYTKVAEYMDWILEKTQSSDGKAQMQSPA

Plasminogen [3] = molecular target: T3, Plasminogen (Bos taurus, UniProt P06868); assay: Inhibition of plasmin with Val-L-Leu-L-lysine-p-nitroanilide as substrate
T3 sequence (P06868 104-583 limits assumed): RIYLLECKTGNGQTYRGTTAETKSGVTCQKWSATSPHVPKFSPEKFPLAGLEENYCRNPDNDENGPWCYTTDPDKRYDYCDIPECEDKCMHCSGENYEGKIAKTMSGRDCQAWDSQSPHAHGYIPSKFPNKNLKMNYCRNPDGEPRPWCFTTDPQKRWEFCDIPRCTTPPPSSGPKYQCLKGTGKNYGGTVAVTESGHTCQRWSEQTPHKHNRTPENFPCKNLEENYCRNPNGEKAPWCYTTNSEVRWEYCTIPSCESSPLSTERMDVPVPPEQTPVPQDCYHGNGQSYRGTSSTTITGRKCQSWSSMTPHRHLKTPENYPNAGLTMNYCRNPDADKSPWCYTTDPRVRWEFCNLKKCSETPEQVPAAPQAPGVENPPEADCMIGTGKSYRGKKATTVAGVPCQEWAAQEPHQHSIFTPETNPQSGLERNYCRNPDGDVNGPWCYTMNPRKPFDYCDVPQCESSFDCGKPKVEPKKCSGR
T3 sequence (P06868 584-812 limits assumed): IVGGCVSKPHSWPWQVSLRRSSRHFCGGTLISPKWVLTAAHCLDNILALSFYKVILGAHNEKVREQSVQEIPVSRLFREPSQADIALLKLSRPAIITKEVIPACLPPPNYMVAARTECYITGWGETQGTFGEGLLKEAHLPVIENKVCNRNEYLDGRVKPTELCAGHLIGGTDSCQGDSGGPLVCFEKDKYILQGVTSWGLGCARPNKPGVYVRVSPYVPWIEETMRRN
Summary of the method: (§2)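 Bovine plasma plasmin (6.24 mg/mL stock) in 0.45 M Tris pH 8.0 with 0.011 M NaCl, preincubated ± inhibitor 2.5 min at 37 °C. Reaction started with D-Val-L-Leu-L-Lys p-nitroanilide (0.0031 M stock); A405 change over 1 min. IC50 read from % inhibition vs log[inhibitor], ≥4 concentrations, each ≥3 times. NA: ≥100 µM lowers activity ≤25%.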

Prothrombin [4] = molecular target: T4, Prothrombin (Bos taurus, UniProt P00735); assay: Inhibition of thrombin with benzoyl-Phe-Val-arginine- p-nitroanilide as substrate
Summary of the method: (§3)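 Bovine plasma thrombin (19.7 NIH units/mL stock) in 0.01 M Tris pH 8.0, preincubated ± inhibitor 2.5 min at 37 °C. Benzoyl-Phe-Val-Arg p-nitroanilide (0.0005 M stock in 6.8% DMSO/buffer) initiated; A405 change over 1 min. Percent inhibition at ≥4 concentrations (≥3 repeats) plotted against log concentration for IC50.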

Serine protease 1 [5] = molecular target: T5, Serine protease 1 (Bos taurus, UniProt P00760); assay: Inhibition of trypsin with benzoyl-L-arginine ethyl ester as substrate; […]
T5 sequence (P00760 whole entry): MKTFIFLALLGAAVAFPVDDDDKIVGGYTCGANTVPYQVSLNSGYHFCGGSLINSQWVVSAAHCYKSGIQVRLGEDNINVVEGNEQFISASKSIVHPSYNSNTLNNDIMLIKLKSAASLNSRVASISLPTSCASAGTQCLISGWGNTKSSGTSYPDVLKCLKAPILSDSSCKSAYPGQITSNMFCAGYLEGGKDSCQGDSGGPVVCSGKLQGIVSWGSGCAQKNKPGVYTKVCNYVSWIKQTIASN

Cathepsin B [6] = molecular target: T1, Cathepsin B; assay: Inhibition of cathepsin B with Cbz-L-lysine-p-nitrophenyl ester as substrate; summary of the method: as §1
Prothrombin [7] = molecular target: T4, Prothrombin; assay: Inhibition of thrombin with benzoyl-Phe-Val-arginine- p-nitroanilide as substrate; Not significantly active; summary of the method: as §3
Plasma kallikrein [8] = molecular target: T2, Plasma kallikrein; assay: Inhibition of kallikrein with benzoyl-L-arginine ethyl ester as substrate; Not significantly active
Serine protease 1 [9] = molecular target: T5, Serine protease 1; assay: Inhibition of trypsin with benzoyl-L-arginine ethyl ester as substrate
Plasminogen [10] = molecular target: T3, Plasminogen; assay: Inhibition of plasmin with Val-L-Leu-L-lysine-p-nitroanilide; Not significantly active; summary of the method: as §2

Structure (SMILES)	IC50 (Cathepsin B [1])	IC50 (Plasma kallikrein [2])	IC50 (Plasminogen [3])	IC50 (Prothrombin [4])	IC50 (Serine protease 1 [5])	IC50 (Cathepsin B [6])	IC50 (Prothrombin [7])	IC50 (Plasma kallikrein [8])	IC50 (Serine protease 1 [9])	IC50 (Plasminogen [10])
CC[C@H](C)[C@H](NC(C)=O)C(=O)N[C@@H](CC(C)C)C(=O)N[C@H](C=O)CCCN=C(N)N (Ac-Ile-Leu-Arg-aldehyde)	Not Active	54 µM	67 µM	94 µM	Not Active	–	–	–	–	–
CC[C@H](C)[C@H](NC(C)=O)C(=O)N[C@@H](CC(C)C)C(=O)N[C@H](C=O)CCCCN (Ac-Ile-Leu-Lys-aldehyde)	–	–	17 µM	–	Not Active	2 µM	Not Active	Not Active	–	–
CC[C@H](C)[C@H](NC(=O)[C@H](CC(C)C)NC(C)=O)C(=O)N[C@H](C=O)CCCN=C(N)N (Ac-Leu-Ile-Arg-aldehyde)	–	35 µM	11 µM	18 µM	–	0.15 µM	–	–	9.1 µM	–
CC(=O)N[C@@H](CC(C)C)C(=O)N[C@@H](CC(C)C)C(=O)N[C@H](C=O)CCCCN (Ac-Leu-Leu-Lys-aldehyde)	–	–	18 µM	–	Not Active	0.13 µM	Not Active	Not Active	–	–
CC(=O)N[C@@H](CC(C)C)C(=O)N[C@@H](Cc1ccccc1)C(=O)N[C@H](C=O)CCCN=C(N)N (Ac-Leu-Phe-Arg-aldehyde)	–	41 µM	3.6 µM	8.2 µM	Not Active	1.1 µM	–	–	–	–
CC(=O)N[C@@H](CC(C)C)C(=O)N[C@@H](Cc1ccccc1)C(=O)N[C@H](C=O)CCCCN (Ac-Leu-Phe-Lys-aldehyde)	–	–	–	–	Not Active	0.1 µM	Not Active	Not Active	–	Not Active
CC(=O)N[C@@H](CC(C)C)C(=O)N[C@@H](Cc1ccc(O)cc1)C(=O)N[C@H](C=O)CCCN=C(N)N (Ac-Leu-Tyr-Arg-aldehyde)	–	25 µM	5.6 µM	66 µM	Not Active	1.6 µM	–	–	–	–
CC(=O)N[C@@H](CC(C)C)C(=O)N[C@H](C(=O)N[C@H](C=O)CCCN=C(N)N)C(C)C (Ac-Leu-Val-Arg-aldehyde)	–	16 µM	–	–	Not Active	130 µM	Not Active	–	–	Not Active
CC(=O)N[C@@H](CC(C)C)C(=O)N[C@H](C(=O)N[C@H](C=O)CCCCN)C(C)C (Ac-Leu-Val-Lys-aldehyde)	–	–	13 µM	140 µM	–	0.004 µM	–	Not Active	45 µM	–
CC(=O)N[C@@H](Cc1ccccc1)C(=O)N[C@@H](CC(C)C)C(=O)N[C@H](C=O)CCCN=C(N)N (Ac-Phe-Leu-Arg-aldehyde)	–	16 µM	7.7 µM	71 µM	–	1.5 µM	–	–	37 µM	–
CC(=O)N[C@@H](Cc1ccccc1)C(=O)N[C@@H](CC(C)C)C(=O)N[C@H](C=O)CCCCN (Ac-Phe-Leu-Lys-aldehyde)	–	–	–	–	Not Active	18 µM	Not Active	Not Active	–	Not Active
CC(=O)N[C@@H](Cc1ccccc1)C(=O)N[C@H](C(=O)N[C@H](C=O)CCCN=C(N)N)C(C)C (Ac-Phe-Val-Arg-aldehyde)	–	28 µM	2.2 µM	1.8 µM	–	0.039 µM	–	–	12 µM	–
CC(=O)N[C@@H](Cc1ccc(O)cc1)C(=O)N[C@@H](CC(C)C)C(=O)N[C@H](C=O)CCCN=C(N)N (Ac-Tyr-Leu-Arg-aldehyde)	–	26 µM	78 µM	35 µM	Not Active	22 µM	–	–	–	–
CC(=O)N[C@H](C(=O)N[C@@H](CC(C)C)C(=O)N[C@H](C=O)CCCN=C(N)N)C(C)C (Ac-Val-Leu-Arg-aldehyde)	–	19 µM	65 µM	170 µM	–	100 µM	–	–	130 µM	–
CC(=O)N[C@H](C(=O)N[C@@H](CC(C)C)C(=O)N[C@H](C=O)CCCCN)C(C)C (Ac-Val-Leu-Lys-aldehyde)	–	–	–	–	Not Active	28 µM	Not Active	Not Active	–	Not Active
CC(=O)N[C@@H](CC(C)C)C(=O)N[C@@H](CC(C)C)C(=O)N[C@H](C=O)CCCNC(=N)N [LEUPEPTIN]	–	40 µM	3.7 µM	12 µM	–	0.31 µM	–	–	8.1 µM	–
